Experimental data as given in ChEMBL document CHEMBL5329178, “Synthesis and antibacterial activity of 2-benzylidene-3-oxobutanamide derivatives against resistant pathogens” (RSC Med Chem, 2023).
Calls of active or inactive are those of the source. The rule behind the calls is not given here.

How the values were obtained:
Acinetobacter baumannii [1] = experiment: Bactericidal activity against Acinetobacter baumannii assessed as log reduction in bacterial count measured after 24 hrs by time kill assay; type: functional
How it was run: (§1)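 Time-kill assay in cation-adjusted MHB. Overnight cultures (S. aureus MRSA ATCC 700698; A. baumannii ATCC 19606) diluted 1:10,000, grown 2 h at 37 °C, 220 rpm to early exponential phase. […] Aliquots taken at intervals, tenfold serially diluted, plated on MHA overnight at 37 °C for CFU counts.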

Escherichia coli = experiment: Antibacterial activity against Escherichia coli assessed as growth inhibition at 32 ug/mL by whole cell growth inhibition assay relative to control; type: functional; settings: read-out: GI
How it was run: (§2)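 Primary single-concentration screen at 32 µg/mL, final DMSO ≤1%, duplicate on different plates. Mid-log cultures in cation-adjusted Mueller Hinton broth at 5×10^5 CFU/mL; 37 °C, 18 h, no shaking. OD600 read; % growth inhibition relative to media-only and untreated-bacteria controls on the same plate. Strains: E. coli ATCC 25922, A. baumannii ATCC 19606, S. aureus ATCC 43300 (MRSA).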

Acinetobacter baumannii [2] = experiment: Antibacterial activity against Multi drug resistant Acinetobacter baumannii assessed as growth inhibition at 32 ug/mL by HIT assay relative to control; type: functional; settings: read-out: GI
How it was run: (§3)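 A. baumannii ATCC 19606 and MRSA ATCC 43300 were grown overnight in cation-adjusted Mueller Hinton broth at 37 °C, subcultured to mid-log, and added at 5×10^5 CFU/mL to an 8-point, 2-fold dilution series (32–0.25 µg/mL; ≤0.5% DMSO). After 18 h static at 37 °C, OD600 was read. Percent inhibition was taken against media-only and untreated-bacteria wells, in duplicate. MIC was the lowest concentration giving ≥80% inhibition.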

[3] = Octanol/Water partition coefficient, logP of the compound; type: physicochemical
[4] = Solubility of the compound in water; type: physicochemical; settings: buffer
[5] = Cytotoxicity against human HEK293 cells assessed as cell viability at 64 ug/ml relative to control; type: toxicity, cell-based; settings: at 64 µg/mL, read-out: Activity
Acinetobacter baumannii [6] = experiment: Antibacterial activity against Acinetobacter baumannii assessed as growth inhibition at 32 ug/mL by whole cell growth inhibition assay relative to control; type: functional; settings: read-out: GI; how it was run: as §2
[7] = Hemolytic activity in RBC (unknown origin) assessed as cell viability at 64 ug/ml relative to control; type: toxicity, cell-based, Erythrocyte; settings: red blood cells (erythrocytes), at 64 µg/mL, read-out: Activity
Staphylococcus aureus [8] = experiment: Antibacterial activity against Staphylococcus aureus assessed as growth inhibition at 32 ug/mL by whole cell growth inhibition assay relative to control; type: functional; settings: read-out: GI; how it was run: as §2
Staphylococcus aureus [9] = experiment: Antibacterial activity against methicillin resistant Staphylococcus aureus assessed as growth inhibition; type: functional, organism-based; how it was run: as §3
Acinetobacter baumannii [10] = experiment: Antibacterial activity against susceptible Acinetobacter baumannii; type: functional
Staphylococcus aureus [11] = experiment: Antibacterial activity against methicillin resistant Staphylococcus aureus assessed as growth inhibition at 2 ug/mL by HIT assay relative to control; type: functional; settings: read-out: GI; how it was run: as §3
Staphylococcus aureus [12] = experiment: Bacteriostatic activity against Staphylococcus aureus ATCC 700698 assessed as log reduction in colony forming unit measured per ml after 24 hrs by time kill assay; type: functional; how it was run: as §1
Staphylococcus aureus [13] = experiment: Antibacterial activity against methicillin resistant Staphylococcus aureus assessed as growth inhibition at 32 ug/mL by HIT assay relative to control; type: functional; settings: read-out: GI; how it was run: as §3
Acinetobacter baumannii [14] = experiment: Bactericidal activity against multi-drug resistant Acinetobacter baumannii assessed as log reduction in colony forming unit measured after 24 hrs by time kill assay; type: functional
How it was run: (§4)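 MRSA ATCC 700698 and A. baumannii ATCC 19606 overnight cultures were diluted 1:10,000 in MHB and grown 2 h at 37 °C and 220 rpm to early exponential phase. […] At intervals, aliquots were tenfold serially diluted, plated on MHA and incubated overnight at 37 °C for CFU counts.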

Staphylococcus aureus [15] = experiment: Bacteriostatic activity against methicillin resistant Staphylococcus aureus assessed as log reduction in colony forming unit measured after 24 hrs by time kill assay; type: functional; how it was run: as §4
Acinetobacter baumannii [16] = experiment: Antibacterial activity against Multi drug resistant Acinetobacter baumannii assessed as growth inhibition at 16 ug/mL by HIT assay relative to control; type: functional; settings: read-out: GI; how it was run: as §3
Staphylococcus aureus [17] = experiment: Antibacterial activity against methicillin resistant Staphylococcus aureus assessed as growth inhibition at 16 ug/mL by HIT assay relative to control; type: functional; settings: read-out: GI; how it was run: as §3

| SMILES | inhibition of growth at 32 µg/mL (Escherichia coli) | logP [3] | solubility [4] | inhibition of growth at 32 µg/mL (Acinetobacter baumannii [6]) | inhibition of growth at 32 µg/mL (Staphylococcus aureus [8]) | further results |
| --- | --- | --- | --- | --- | --- | --- |
| CC(=O)/C(=C/c1ccccc1C#N)C(N)=O | 52.1% | 1.09 | Soluble | 70.8% | 14.4% | log(activity) (Acinetobacter baumannii [1]): >3; inhibition of growth at 32 µg/mL (Acinetobacter baumannii [2]): 50.5%; viability at 64 ug/ml [5]: 97.6%; viability at 64 ug/ml [7]: 92.2% |
| CC(=O)/C(=C/c1ccc(C)cc1)C(N)=O |  | 1.68 | Soluble |  |  |  |
| CC(=O)/C(=C/c1ccc(C#N)cc1)C(N)=O |  | 1.13 | Soluble |  |  |  |
| CC(=O)/C(=C/c1ccc2c(c1)OCO2)C(N)=O |  | 1.23 | Soluble |  |  |  |
| CC(=O)/C(=C/c1ccccc1[N+](=O)[O-])C(N)=O |  | 1.09 | Soluble |  |  |  |
| CC(=O)/C(=C/c1cccc(F)c1)C(N)=O |  | 1.49 | Soluble |  |  |  |
| CC(=O)/C(=C/c1ccc(O)cc1)C(N)=O |  | 0.94 | Soluble |  |  |  |
| CN[C@H](CC(C)C)C(=O)N[C@H]1C(=O)N[C@@H](CC(N)=O)C(=O)N[C@H]2C(=O)N[C@H]3C(=O)N[C@H](C(=O)N[C@H](C(=O)O)c4cc(O)cc(O)c4-c4cc3ccc4O)[C@H](O)c3ccc(c(Cl)c3)Oc3cc2cc(c3O[C@@H]2O[C@H](CO)[C@@H](O)[C@H](O)[C@H]2O[C@H]2C[C@](C)(N)[C@H](O)[C@H](C)O2)Oc2ccc(cc2Cl)[C@H]1O.Cl [VANCOMYCIN HYDROCHLORIDE] |  |  |  |  |  | growth inhibition (GI) (Staphylococcus aureus [9]): inactive; MIC (Acinetobacter baumannii [10]): 0.25 µg/mL |
| CC(=O)/C(=C/c1cccc(Br)c1)C(N)=O |  | 1.73 | Soluble |  |  |  |
| CC(=O)/C(=C/c1ccc(C(F)(F)F)cc1)C(N)=O |  | 2.43 | Soluble |  |  |  |
| CC(=O)/C(=C/c1ccc([N+](=O)[O-])cc1)C(N)=O | 68.1% | 1.13 | Soluble | 30.5% | 98.2% | inhibition of growth at 2 µg/mL (Staphylococcus aureus [11]): 98.7%; viability at 64 ug/ml [5]: 90.6%; Activity (Staphylococcus aureus [12]): 2 log10CFU/ml; viability at 64 ug/ml [7]: 95.1% |
| CC(=O)/C(=C/c1cccc(C#N)c1)C(N)=O |  | 1.15 | Soluble |  |  |  |
| CC(=O)/C(=C/c1ccccc1Br)C(N)=O | 51.6% | 1.62 | Soluble | 60% | 93.8% | viability at 64 ug/ml [5]: 90.2%; Activity (Staphylococcus aureus [12]): 2 log10CFU/ml; inhibition of growth at 32 µg/mL (Staphylococcus aureus [13]): 80%; viability at 64 ug/ml [7]: 95.3% |
| CC(=O)/C(=C/c1ccccc1Cl)C(N)=O | 66.8% | 1.38 | Soluble | 58.8% | 98.1% |  |
| COc1cc(/C=C/C(=O)CC(=O)/C=C/c2ccc(O)c(OC)c2)ccc1O [CURCUMIN] |  | 3.03 | Soluble |  |  |  |
| CC(=O)/C(=C/c1ccccc1)C(N)=O |  | 1.6 | Soluble |  |  |  |
| CC(=O)/C(=C/c1cccc([N+](=O)[O-])c1)C(N)=O | 51.1% | 1.15 | Soluble | 98% | 83.7% | inhibition of growth at 2 µg/mL (Staphylococcus aureus [11]): 99.4%; Activity (Acinetobacter baumannii [14]): >3 log10CFU; viability at 64 ug/ml [5]: 93.8%; Activity (Staphylococcus aureus [15]): >3 log10CFU; inhibition of growth at 16 µg/mL (Acinetobacter baumannii [16]): 98.2%; Activity (Staphylococcus aureus [12]): 2 log10CFU/ml; viability at 64 ug/ml [7]: 96.4% |
| CC(=O)/C(=C/c1ccc(OCc2ccccc2)cc1)C(N)=O |  | 2.72 | Soluble |  |  |  |
| CC(=O)/C(=C/c1ccc(Cl)cc1)C(N)=O | 67.8% | 1.88 | Soluble | 65.4% | 87.5% |  |
| CC(=O)/C(=C/c1ccccc1F)C(N)=O | 59.7% | 1.66 | Soluble | 58.2% | 43.8% |  |
| CCc1ccc(/C=C(/C(C)=O)C(N)=O)cc1 |  | 1.99 | Soluble |  |  |  |
| CC(=O)/C(=C/c1ccc(Br)cc1)C(N)=O | 51.8% | 1.62 | Soluble | 53% | 83.7% | viability at 64 ug/ml [5]: 94.8%; Activity (Staphylococcus aureus [12]): 2 log10CFU/ml; inhibition of growth at 32 µg/mL (Staphylococcus aureus [13]): 94.2%; viability at 64 ug/ml [7]: 98.9% |
| O=C(/C=C/c1ccccc1)c1ccccc1 [CHALCONE] |  | 3.29 | Soluble |  |  |  |
| COc1cc(/C=C(/C(C)=O)C(N)=O)cc(OC)c1OC |  | 1.41 | Soluble |  |  |  |
| COc1cccc(/C=C(/C(C)=O)C(N)=O)c1OC |  | 1.3 | Soluble |  |  |  |
| CCc1ccc(/C=C(/C(C)=O)C(N)=O)cc1[N+](=O)[O-] | 25.5% | 1.31 | Soluble | 27.7% | 82.7% | viability at 64 ug/ml [5]: 88.9%; inhibition of growth at 16 µg/mL (Staphylococcus aureus [17]): 99.2%; viability at 64 ug/ml [7]: 94.5% |
